Measurements from ChEMBL document CHEMBL4270599, “Synthesis of a 3'-C-ethynyl-β-d-ribofuranose purine nucleoside library: Discovery of C7-deazapurine analogs as potent antiproliferative nucleosides” (Eur J Med Chem, 2018).

Key:
L1210 = experiment: Antiproliferative activity against mouse L1210 cells after 48 hrs by Coulter counter method; type: functional, cell-based; details: L1210, 48 h
Procedure, shortened: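 Cell count assay in 96-well microtiter plates; (5–7.5) × 10⁴ tumor cells per well plus test compound. Cells proliferated at 37 °C in humidified CO₂-controlled atmosphere, 48 h for murine leukemia L1210, 72 h for human lymphocytic CEM and cervix carcinoma HeLa. Counted by Coulter counter; IC₅₀ is the concentration that inhibits proliferation by 50%.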

SR = experiment: Cytotoxicity against human SR cells after 48 hrs by SRB assay; type: functional; details: for CC50: read-out: pLC50 (the source's name) (converted)
KM12 = experiment: Cytotoxicity against human KM12 cells after 48 hrs by SRB assay; type: functional; details: KM12, 48 h
SNB-19 [1] = experiment: Cytotoxicity against human SNB19 cells after 48 hrs by SRB assay; type: functional; details: SNB-19, 48 h; for CC50: read-out: pLC50 (the source's name) (converted)
U-251 = experiment: Cytotoxicity against human U251 cells after 48 hrs by SRB assay; type: functional; details: U-251, 48 h
M14 [2] = experiment: Cytotoxicity against human M14 cells after 48 hrs by SRB assay; type: functional; details: M14, 48 h
OVCAR-4 = experiment: Cytotoxicity against human OVCAR4 cells after 48 hrs by SRB assay; type: functional; details: OVCAR-4, 48 h
A498 = experiment: Cytotoxicity against human A498 cells after 48 hrs by SRB assay; type: functional; details: A498, 48 h
T47D = experiment: Cytotoxicity against human T47D cells after 48 hrs by SRB assay; type: functional
NCI-H226 [3] = experiment: Growth inhibition of human NCI-H226 cells assessed as cell growth at 10^-8 M incubated for 48 hrs by sulforhodamine B assay relative to control; type: functional; details: NCI-H226, 48 h, read-out: Activity
MDA-MB-468 [4] = experiment: Growth inhibition of human MDA-MB-468 cells assessed as cell growth at 10^-8 M incubated for 48 hrs by sulforhodamine B assay relative to control; type: functional; details: MDA-MB-468, 48 h, read-out: Activity
A549 = experiment: Growth inhibition of human A549/ATCC cells assessed as cell growth at 10^-7 M incubated for 48 hrs by sulforhodamine B assay relative to control; type: functional; details: A549, 48 h, read-out: Activity
HOP-62 = experiment: Growth inhibition of human HOP62 cells assessed as cell growth at 10^-7 M incubated for 48 hrs by sulforhodamine B assay relative to control; type: functional; details: HOP-62, 48 h, read-out: Activity
NCI-H23 = experiment: Growth inhibition of human NCI-H23 cells assessed as cell growth at 10^-7 M incubated for 48 hrs by sulforhodamine B assay relative to control; type: functional; details: NCI-H23, 48 h, read-out: Activity
HCC 2998 = experiment: Growth inhibition of human HCC2998 cells assessed as cell growth at 10^-7 M incubated for 48 hrs by sulforhodamine B assay relative to control; type: functional; details: HCC 2998, 48 h, read-out: Activity
ACHN = experiment: Growth inhibition of human ACHN cells assessed as cell growth at 10^-7 M incubated for 48 hrs by sulforhodamine B assay relative to control; type: functional; details: read-out: Activity
SN12C = experiment: Growth inhibition of human SN12C cells assessed as cell growth at 10^-7 M incubated for 48 hrs by sulforhodamine B assay relative to control; type: functional; details: read-out: Activity
MDA-MB-468 [5] = experiment: Growth inhibition of human MDA-MB-468 cells assessed as cell growth at 10^-7 M incubated for 48 hrs by sulforhodamine B assay relative to control; type: functional; details: MDA-MB-468, 48 h, read-out: Activity
NCI-H226 [6] = experiment: Growth inhibition of human NCI-H226 cells assessed as cell growth at 10^-6 M incubated for 48 hrs by sulforhodamine B assay relative to control; type: functional; details: NCI-H226, 48 h, read-out: Activity
SW-620 = experiment: Growth inhibition of human SW620 cells assessed as cell growth at 10^-6 M incubated for 48 hrs by sulforhodamine B assay relative to control; type: functional; details: SW-620, 48 h, read-out: Activity
SNB-75 = experiment: Growth inhibition of human SNB75 cells assessed as cell growth at 10^-6 M incubated for 48 hrs by sulforhodamine B assay relative to control; type: functional; details: SNB-75, 48 h, read-out: Activity
OVCAR-5 = experiment: Growth inhibition of human OVCAR5 cells assessed as cell growth at 10^-6 M incubated for 48 hrs by sulforhodamine B assay relative to control; type: functional; details: OVCAR-5, 48 h, read-out: Activity
TK-10 = experiment: Growth inhibition of human TK10 cells assessed as cell growth at 10^-6 M incubated for 48 hrs by sulforhodamine B assay relative to control; type: functional; details: TK-10, 48 h, read-out: Activity
MDA-MB-231 [7] = experiment: Growth inhibition of human MDA-MB-231 cells assessed as cell growth at 10^-6 M incubated for 48 hrs by sulforhodamine B assay relative to control; type: functional; details: MDA-MB-231, 48 h, read-out: Activity
SNB-19 [8] = experiment: Growth inhibition of human SNB19 cells assessed as cell growth at 10^-5 M incubated for 48 hrs by sulforhodamine B assay relative to control; type: functional; details: SNB-19, 48 h, read-out: Activity
M14 [9] = experiment: Growth inhibition of human M14 cells assessed as cell growth at 10^-5 M incubated for 48 hrs by sulforhodamine B assay relative to control; type: functional; details: M14, 48 h, read-out: Activity
CCRF-CEM = experiment: Growth inhibition of human CCRF-CEM cells assessed as cell growth at 10^-4 M incubated for 48 hrs by sulforhodamine B assay relative to control; type: functional; details: read-out: Activity
IGROV-1 = experiment: Growth inhibition of human IGROV1 cells assessed as cell growth at 10^-4 M incubated for 48 hrs by sulforhodamine B assay relative to control; type: functional; details: IGROV-1, 48 h, read-out: Activity
MDA-MB-231 [10] = experiment: Growth inhibition of human MDA-MB-231 cells assessed as cell growth at 10^-4 M incubated for 48 hrs by sulforhodamine B assay relative to control; type: functional; details: MDA-MB-231, 48 h, read-out: Activity
HUVEC = experiment: Antiproliferative activity against HUVEC cells after 4 days by Coulter counter method; type: cell-based; details: Homo sapiens, 96 h
Procedure, shortened: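 Primary HUVEC, primary HMVEC-d and the HMEC-1 line seeded at 20,000 cells/well in gelatin-coated plates in EC growth medium (EGM2). After overnight incubation, 5-fold compound dilutions added. Cells proliferated four days with compound, then trypsinized and counted by Coulter counter to derive IC₅₀.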

[11] = read-out: pLC50 (the source's name) (converted)
[12] = read-out: LC50 (the source's name)

SMILES: C#C[C@@]1(O)[C@@H](CO)O[C@@H](n2ccc3c(N)ncnc32)[C@@H]1O
- IC50 (L1210): 0.38 µM
- TGI (SR; read-out: TGI): > 100 µM
- GI50 (SR; read-out: pGI50 (converted)): 0.813 µM
- CC50 (SR): > 100 µM
- TGI (SR; read-out: pTGI): > 100 µM
- TGI (KM12; read-out: TGI): 10.9 µM
- CC50 (KM12; [11]): 91.2 µM
- TGI (KM12; read-out: pTGI (converted)): 11 µM
- TGI (SNB-19 [1]; read-out: TGI): 6.6 µM
- GI50 (SNB-19 [1]; read-out: pGI50 (converted)): 1.62 µM
- CC50 (SNB-19 [1]): > 100 µM
- TGI (SNB-19 [1]; read-out: pTGI (converted)): 6.61 µM
- TGI (U-251; read-out: TGI): 11.8 µM
- GI50 (U-251; read-out: pGI50 (converted)): 2.45 µM
- CC50 (U-251; [11]): > 100 µM
- TGI (U-251; read-out: pTGI (converted)): 11.7 µM
- TGI (M14 [2]; read-out: TGI): 3 µM
- GI50 (M14 [2]; read-out: pGI50 (converted)): 1.41 µM
- CC50 (M14 [2]; [11]): 6.31 µM
- TGI (M14 [2]; read-out: pTGI (converted)): 3.02 µM
- TGI (OVCAR-4; read-out: TGI): 7.79 µM
- GI50 (OVCAR-4; read-out: pGI50 (converted)): 1.95 µM
- CC50 (OVCAR-4; [11]): 28.2 µM
- TGI (OVCAR-4; read-out: pTGI (converted)): 7.76 µM
- TGI (A498; read-out: TGI): 3.74 µM
- GI50 (A498; read-out: pGI50 (converted)): 1.66 µM
- TGI (A498; read-out: pTGI (converted)): 3.72 µM
- TGI (T47D; read-out: TGI): 2.14 µM
- GI50 (T47D; read-out: pGI50 (converted)): 0.447 µM
- CC50 (T47D; [11]): 7.59 µM
- TGI (T47D; read-out: pTGI (converted)): 2.14 µM
- growth at 0.01 µM (NCI-H226 [3]): 94%
- growth at 0.01 µM (MDA-MB-468 [4]): 93%
- growth at 0.1 µM (A549): 107%
- growth at 0.1 µM (HOP-62): 103%
- growth at 0.1 µM (NCI-H23): 93%
- growth at 0.1 µM (HCC 2998): 93%
- growth at 0.1 µM (ACHN): 101%
- growth at 0.1 µM (SN12C): 96%
- growth at 0.1 µM (MDA-MB-468 [5]): 97%
- growth at 1 µM (NCI-H226 [6]): 92%
- growth at 1 µM (SW-620): 38%
- growth at 1 µM (SNB-75): 90%
- growth at 1 µM (OVCAR-5): 106%
- growth at 1 µM (TK-10): 88%
- growth at 1 µM (MDA-MB-231 [7]): 66%
- growth at 10 µM (SNB-19 [8]): -15%
- growth at 10 µM (M14 [9]): -80%
- growth at 100 µM (CCRF-CEM): 9%
- growth at 100 µM (IGROV-1): -28%
- growth at 100 µM (MDA-MB-231 [10]): -53%

SMILES: C#C[C@@]1(O)[C@@H](CO)O[C@@H](n2cc(Cl)c3c(N)ncnc32)[C@@H]1O
- IC50 (L1210): 0.014 µM
- GI50 (SR; read-out: GI50): 0.0611 to 0.0873 µM
- TGI (SR; read-out: TGI): > 100 µM
- CC50 (SR): > 100 µM
- TGI (SR; read-out: pTGI): > 100 µM
- GI50 (KM12; read-out: GI50): 0.126 to 0.161 µM
- CC50 (KM12; [12]): > 100 µM
- TGI (KM12; read-out: TGI): > 100 µM
- TGI (KM12; read-out: pTGI (converted)): > 100 µM
- GI50 (SNB-19 [1]; read-out: GI50): 0.021 to 0.204 µM
- TGI (SNB-19 [1]; read-out: TGI): 0.294 µM
- CC50 (SNB-19 [1]): > 100 µM
- TGI (SNB-19 [1]; read-out: pTGI (converted)): 0.295 µM
- CC50 (U-251; [12]): > 100 µM
- GI50 (M14 [2]; read-out: GI50): 0.157 to 0.2 µM
- CC50 (M14 [2]; [12]): > 100 µM
- TGI (M14 [2]; read-out: TGI): 0.52 to 0.659 µM
- GI50 (OVCAR-4; read-out: GI50): 0.292 to 0.358 µM
- CC50 (OVCAR-4; [12]): > 100 µM
- TGI (OVCAR-4; read-out: TGI): 1.98 to 5.62 µM
- GI50 (A498; read-out: GI50): 0.225 to 0.334 µM
- CC50 (A498; [12]): 0.842 to 5.62 µM
- TGI (A498; read-out: TGI): 0.435 to 1 µM
- GI50 (T47D; read-out: GI50): 0.0336 to 0.098 µM
- CC50 (T47D; [12]): > 100 µM
- TGI (T47D; read-out: TGI): 0.428 to 0.559 µM
- growth at 0.01 µM (NCI-H226 [3]): 99 to 108%
- growth at 0.01 µM (MDA-MB-468 [4]): 97 to 103%
- growth at 0.1 µM (A549): 61 to 77%
- growth at 0.1 µM (HOP-62): 74 to 86%
- growth at 0.1 µM (NCI-H23): 69 to 73%
- growth at 0.1 µM (HCC 2998): 79 to 80%
- growth at 0.1 µM (ACHN): 72%
- growth at 0.1 µM (SN12C): 53 to 72%
- growth at 0.1 µM (MDA-MB-468 [5]): 82 to 89%
- growth at 1 µM (SW-620): 2 to 7%
- growth at 1 µM (OVCAR-5): 23 to 38%
- growth at 1 µM (MDA-MB-231 [7]): -4%
- growth at 100 µM (CCRF-CEM): 2 to 5%
- IC50 (HUVEC): 0.0049 µM
